In the library only some 2.6% were active in any assay of this set; here they are far more common.
ABHD5-PLIN5 inh = ABHD5-PLIN5 interaction inhibitors, primary screen, cell lysate, split luciferase complementation, luminescence; Perilipin-5 (Homo sapiens) + 1-acylglycerol-3-phosphate O-acyltransferase ABHD5 (Homo …; Split G. princeps luciferase complementation, 4 h; inhibition, % at 4 µM; hit rate 0.78% among 360,000; AID 602281, 2012;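 active means inhibition above the mean inhibition across every tested compound plus 3 SD, cut at about 22% in these data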
Target sequence (Q00G26 whole entry, looked up): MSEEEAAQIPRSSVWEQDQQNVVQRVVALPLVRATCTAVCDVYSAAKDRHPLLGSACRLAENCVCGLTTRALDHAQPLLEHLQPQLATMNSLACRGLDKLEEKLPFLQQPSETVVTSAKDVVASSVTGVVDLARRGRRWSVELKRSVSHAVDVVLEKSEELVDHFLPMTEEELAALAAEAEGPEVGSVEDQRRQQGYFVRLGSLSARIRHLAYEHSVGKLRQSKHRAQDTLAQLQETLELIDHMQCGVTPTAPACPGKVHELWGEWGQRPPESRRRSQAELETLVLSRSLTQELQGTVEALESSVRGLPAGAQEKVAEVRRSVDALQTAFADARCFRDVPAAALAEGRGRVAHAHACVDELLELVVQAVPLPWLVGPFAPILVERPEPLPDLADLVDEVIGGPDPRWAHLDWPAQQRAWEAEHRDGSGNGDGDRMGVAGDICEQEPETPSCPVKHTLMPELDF
Target sequence (Q8WTS1 whole entry, looked up): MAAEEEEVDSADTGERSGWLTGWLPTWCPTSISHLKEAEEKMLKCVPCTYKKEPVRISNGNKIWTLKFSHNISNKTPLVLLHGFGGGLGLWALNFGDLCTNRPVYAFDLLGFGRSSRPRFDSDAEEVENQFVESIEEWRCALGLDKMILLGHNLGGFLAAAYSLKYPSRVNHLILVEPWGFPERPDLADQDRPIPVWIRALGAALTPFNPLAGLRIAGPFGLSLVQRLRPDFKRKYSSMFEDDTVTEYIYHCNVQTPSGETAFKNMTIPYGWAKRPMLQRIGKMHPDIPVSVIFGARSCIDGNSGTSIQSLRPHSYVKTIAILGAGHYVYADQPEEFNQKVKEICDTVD
core dimer inh = inhibitors of HCV core protein dimerization, primary screen, biochemical, TR-FRET, high-throughput; inhibition, % at 5 µM; TR-FRET GST/Flag-core106 dimerization, 1536-well; hit rate 0.33% among 300,000;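 active means inhibition above the mean of all tested compounds plus 3 SD, set per screening campaign, cut at about 45% in these data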
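Material: Tagged HCV core106 pair (GST and Flag) | Amount: GST-core106 13.5 nM, Flag-core106 17 nM | Medium: KF-containing HEPES buffer, pH 7.45, DTT, CHAPS, BSA | Reagent: Eu donor and XL665 acceptor anti-tag antibodies | Schedule: 4 h at 22.5 °C | Technique: Time-resolved FRET, ex 340 nm, em 617 and 671 nm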
rCAG binder = binders of r(CAG) RNA repeats, primary screen, biochemical, fluorescence. r(CAG) RNA repeat, TO-PRO-1 dye displacement fluorescence. inhibition, % at 3 µM. hit rate 1.3% among 370,000. AID 651821, 2012;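 active means inhibition above the plate cutoff, the mean of all test compounds on that plate plus 3 SD, cut at about 35% in these data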;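 further: higher means more dye released from RNA so lower well fluorescence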
NadD inh = inhibitors of S. aureus NadD, primary screen, biochemical, colorimetric, uHTS; Nicotinate-nucleotide adenylyltransferase NadD (Staphylococcus aureus N315); purified NadD enzyme, colorimetric absorbance read-out; inhibition, % at 20 µM; hit rate 0.78% among 360,000; AID 602399, 2012; in the data active means inhibition above about 26%
NadD inh conf = inhibitors of S. aureus NadD, confirmation, biochemical, colorimetric, single concentration | hit rate 13% among 2,000 | purified S. aureus NadD, colorimetric enzyme assay | AID 624309, 2012 | shares compounds with NadD inh | inhibition, % at 20 µM; in the data active means inhibition mostly above about 42%, no sharp cut-off; inactive means mostly below about 42%
Each line names hits and unclear results; the compound was inactive in the other large screens (follow-up assays come after a bar, where shown).

O=C(N/N=C/c1c[nH]c2ccccc12)c1cc(-c2ccc(-c3ccccc3)cc2)n[nH]1	NadD inh 50 | NadD inh conf 47
Cc1nn(CC(=O)N2CCC(N3CCCCC3)CC2)c(=O)c2c1sc1ccccc12	none
O=[N+]([O-])c1ccc(Nc2ccccc2)c2nonc12	none
C#CCOCCOCCOCCNc1nc(N2CCN(C(=O)CCCCCCCCCCNC(=O)[C@H](CCCN=C(N)N)n3cc(C[C@@H](C)CC)nn3)CC2)nc(N2CCN(C(=O)CCCCCCCCCCNC(=O)[C@@H]([C@H](C)CC)n3cc(CCCCCN)nn3)CC2)n1	none (no result: ABHD5-PLIN5 inh, rCAG binder, NadD inh)
CCOc1ccc2nc(Cl)c(C3CC(c4ccco4)=NN3S(=O)(=O)c3ccccc3)cc2c1 (configuration not stated)	NadD inh 36 | NadD inh conf inactive
O=C(COC(=O)c1cccnc1)Nc1cccc(Cl)c1	none
CCOC(=O)N1CCN(C(=O)C[C@H]2C[C@@]3(C(=O)OC)C(=C[C@H](C(C)(C)C)O[C@@H]3C)N(Cc3ccc4c(c3)OCO4)C2=O)CC1	none (no result: ABHD5-PLIN5 inh, core dimer inh, NadD inh)
Cc1onc(-c2c(Cl)cccc2Cl)c1C(=O)NC(=S)Nc1sc2c(c1C(N)=O)CCC(C)C2 (configuration not stated)	NadD inh 31.2 | NadD inh conf inactive
CCC(C)[C@H]1CNC(=O)C(=O)N1CC(C)(C)C (some centres not stated)	none (no result: core dimer inh)
Cc1ccc(Cc2cnc(NC(=O)/C(C#N)=C/c3ccc(-c4ccc([N+](=O)[O-])cc4)o3)s2)cc1	NadD inh 47.7 | NadD inh conf inactive
O=C(CSc1nnc2scc(-c3ccccc3)n12)Nc1nsc(-c2ccccc2)n1	none (no result: rCAG binder)
O=C(Nc1ccc2c(c1)OCO2)C1Cc2ccccc2CN1S(=O)(=O)c1cccs1 (configuration not stated)	NadD inh 31.0 | NadD inh conf inactive
Cc1[nH]c2c(ccc3ccccc32)c1C1C(CCN)C1(C)C (configuration not stated)	NadD inh 33.2 | NadD inh conf inactive
CCN(CC(=O)Nc1c(F)cccc1F)C(=O)c1ccc2ccccc2n1	none
Cc1ccc(S(=O)(=O)Nc2nc3ccccc3s2)cc1	none
Cc1ccc(NC(=O)CC2S/C(=N/N=C/C=C/c3ccccc3)NC2=O)cc1Cl (configuration not stated)	NadD inh 32.3 | NadD inh conf inactive
O=C(C[C@H]1C[C@H](C(=O)N2CCCCC2)[C@@]2(CCc3ccccc3)c3[nH]c4cc(-c5ccco5)ccc4c3CCN2C1=O)NCc1cccc(C(F)(F)F)c1	NadD inh 54 (no result: core dimer inh) | NadD inh conf inactive
CN[C@H]1C[C@H]2c3[nH]c4c(-c5cccc(C)c5)cccc4c3CCN2C(=O)[C@H]1[C@H](C)O	none (no result: ABHD5-PLIN5 inh, core dimer inh, NadD inh)
O=[N+]([O-])c1ccc(/C=N/Nc2nc(-c3ccccc3)c3cc(Br)ccc3n2)o1	NadD inh 41.4 | NadD inh conf inactive
CCOC(=O)c1ccc(N=Nc2c(C)[nH]n(-c3ccccc3)c2=O)cc1	none
O=C(CSc1nc2c(cnn2-c2ccccc2)c(=O)[nH]1)c1ccc(Cl)cc1	NadD inh 37 | NadD inh conf inactive
O=C(c1cccc(Br)c1)c1nc2ccccc2[nH]c1=O	none (no result: core dimer inh)
Cc1ccccc1CN1CCCCC(NC(=O)c2ccc(COc3ccccc3)cc2)C1=O (configuration not stated)	none (no result: ABHD5-PLIN5 inh, core dimer inh, NadD inh)
CC(=O)c1ccc(NC(=O)COC(=O)c2c3c(nc4ccccc24)/C(=C\c2cccs2)CCC3)cc1	NadD inh 27.2 | NadD inh conf inactive
O=C(O)C1Nc2c(Cl)cc(Cl)c(Cl)c2C2C=CCC12 (configuration not stated)	none
COC1OC(c2ccccc2)=C(c2cnc(N)nc2)c2ccc(F)cc21 (configuration not stated)	none (no result: core dimer inh)
COC(=O)[C@]12C[C@H](CC(=O)NCc3cccs3)C(=O)N(Cc3ccccc3)C1=C[C@H](C1CCCC1)O[C@@H]2C	none (no result: ABHD5-PLIN5 inh, core dimer inh, NadD inh)
COc1ccc2c(c1)[C@@H](NC(=O)C(F)(F)F)[C@@H]1CCCC[C@]21c1ccccc1	none (no result: ABHD5-PLIN5 inh, core dimer inh, NadD inh)
COc1cc(/C=N/NC(=O)COc2c(C)cc([N+](=O)[O-])cc2C)ccc1OC(=O)c1ccccc1	none
COc1ccc(CNS(=O)(=O)c2cc(Br)ccc2Br)c(OC)c1	none (no result: ABHD5-PLIN5 inh, core dimer inh, NadD inh)
COc1ccccc1NC(=O)c1c(Nc2ccccc2C)sc(C(=O)Nc2cccc(Cl)c2)c1N	NadD inh 34.8 | NadD inh conf 47.0
Cc1cc2nc(/C=C/c3nc4cc(C)c(C)cc4[nH]3)[nH]c2cc1C	NadD inh 31 | NadD inh conf inactive
CN1C(=O)c2cc(NC(=O)Nc3ccccc3)ccc2OC[C@H]2O[C@@H](CC(=O)Nc3cc(F)ccc3F)CC[C@@H]21	none (no result: ABHD5-PLIN5 inh, core dimer inh, NadD inh)
Cc1cnc(C=NNC(N)=S)c2cccc(N)c12	NadD inh 61 (no result: core dimer inh) | NadD inh conf inactive
COc1ccc(-c2csc(NC(=O)c3cc(-c4cccs4)nc4ccccc34)n2)c(OC)c1	NadD inh 34.5 | NadD inh conf inactive
CC(NCc1ccco1)C(=O)N1CCCN(C)CC1 (configuration not stated)	none (no result: ABHD5-PLIN5 inh, core dimer inh, NadD inh)
Cc1nn(CC(=O)Nc2ccc3c(c2)nc2n3CCN(C3CCCCC3)C2)c(=O)c2ccccc12	NadD inh 32 | NadD inh conf inactive
Cc1ccc(S(=O)(=O)c2cc3c(=O)n4ccccc4nc3n(Cc3ccco3)c2=N)cc1	NadD inh 43.3 | NadD inh conf inactive
Cc1cc(-c2cc(C(=O)O)c3ccccc3n2)c(C)s1	NadD inh 58 | NadD inh conf inactive
Cc1ccc(-c2nnc(Oc3ccc(NC(=O)c4ccccc4)cc3)c3ccccc23)cc1	NadD inh 30.4 | NadD inh conf inactive
O=C(Nc1ccc(Cl)cc1)[C@@H]1[C@@H]2C(=O)N(c3ccc4ccccc4c3)C(=O)[C@@H]2[C@H]2C=CC=NN21	core dimer inh 60, NadD inh 57 | NadD inh conf inactive
Cc1cc(O)c(C(=O)/C=C/c2cccc([N+](=O)[O-])c2)c(=O)o1	NadD inh 35.0 | NadD inh conf inactive
Cc1nnc(NC(=O)c2sc3nc(-c4cccs4)cc(C(F)(F)F)c3c2N)s1	rCAG binder 42, NadD inh 30 | NadD inh conf inactive
O=C1NC[C@H](Cc2ccccc2)N(C[C@@H]2CCCN2C[C@H](Cc2ccc(O)cc2)N2C[C@H](Cc3ccc(O)cc3)N(CC3CCCCC3)C(=O)C2=O)C1=O	NadD inh 32.5 (no result: core dimer inh) | NadD inh conf inactive
Cc1ccc(NC(=O)Cc2ccc(OC(F)F)cc2)c(S(=O)(=O)N2CCOCC2)c1	none (no result: ABHD5-PLIN5 inh, core dimer inh, NadD inh)

Screens as filed in PubChem BioAssay.
